Our source for the MIC and viability values is ChEMBL document CHEMBL1275278, “Synthesis and pharmacological evaluation of clubbed isopropylthiazole derived triazolothiadiazoles, triazolothiadiazines and mannich bases as potential antimicrobial and antitubercular agents” (Eur J Med Chem, 2010).

The test system of series [1] is Aspergillus niger. In words: Antifungal activity against Aspergillus niger ATCC 6275 after 24 hrs by broth microdilution method. It counts as functional. The following applies: ATCC 6275, 24 h. A general note: Dilution methods test growth across graded concentrations, often in twofold steps.
Series [2] concerns Staphylococcus aureus. Description: Antibacterial activity against Staphylococcus aureus ATCC 11632 after 24 hrs by broth microdilution method. In kind it is functional. The following applies: ATCC 11632, 24 h. Summed up:
(§1)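 Broth dilution in Mueller-Hinton broth. Tubes inoculated at 10⁵ cfu/mL and incubated 37 °C for 24 h. MIC taken as lowest concentration completely inhibiting growth. Media and media-plus-DMSO growth controls; ciprofloxacin and norfloxacin as reference standards.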

The test system of series [3] is Saccharomyces cerevisiae. In words: Antifungal activity against Saccharomyces cerevisiae ATCC 9763 after 24 hrs by broth microdilution method. In kind it is functional. Conditions: ATCC 9763, 24 h.
Series [4] deals with Candida tropicalis. Description: Antifungal activity against Candida tropicalis ATCC 1369 after 24 hrs by broth microdilution method. The following applies: ATCC 1369, 24 h. In kind it is functional.
For series [5], the system named is Escherichia coli. In words: Antibacterial activity against Escherichia coli ATCC 10536 after 24 hrs by broth microdilution method. It counts as functional. The following applies: ATCC 10536, 24 h. Summed up:
as §1

Series [6] is described as follows: Cytotoxicity against human A549 cells assessed as cell viability at 250 uM by MTT assay relative to control. Conditions: read-out: Activity. It counts as cell-based. Summed up: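 A549 lung adenocarcinoma cells grown with fetal bovine serum. Compounds held as 10 mM DMSO stocks at −20 °C and diluted in culture medium before treatment (50–250 µM). Viability read by MTT assay against untreated cells and DMSO vehicle control. Two experiments, each with triplicate readings.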
On the technique in general: Tetrazolium dyes change colour on reduction, which living cells bring about.

The test system of series [7] is Bacillus subtilis. Description: Antibacterial activity against Bacillus subtilis ATCC 60511 after 24 hrs by broth microdilution method. It counts as functional. The following applies: ATCC 60511, 24 h. In outline:
as §1

Series [8] has as its system Mycobacterium tuberculosis. In words: Antimycobacterial activity against Mycobacterium tuberculosis H37Rv after 21 days by broth dilution assay. In kind it is functional. The following applies: 504 h. In outline: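 Frozen culture in Middlebrook 7H9 broth with 10% albumin-dextrose-catalase and 0.2% glycerol, thawed and diluted in broth to 10⁵ cfu/mL. Compounds dissolved in DMSO, twofold diluted in broth; final DMSO 1.3%. Tubes inoculated, incubated at 37 °C. Growth compared visually against drug-free and drug- and inoculum-free controls and isoniazid. MIC = lowest concentration inhibiting ≥99% of the starting bacterial population.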

The subject of series [9] is Klebsiella pneumoniae. In words: Antibacterial activity against Klebsiella pneumoniae ATCC 10031 after 24 hrs by broth microdilution method. The following applies: ATCC 10031, 24 h. In kind it is functional. In outline: as §1
Series [10] has as its system Enterococcus faecalis. In words: Antibacterial activity against Streptococcus faecalis ATCC 14506 after 24 hrs by broth microdilution method. In kind it is functional. Conditions: ATCC 14506, 24 h. Summed up: as §1
Series [11] relates to Pseudomonas aeruginosa. In words: Antibacterial activity against Pseudomonas aeruginosa ATCC 10145 after 24 hrs by broth microdilution method. It counts as functional. Conditions: ATCC 10145, 24 h. Summed up:
as §1

≈ marks a conversion by molar mass, not a printed value.

One may read the MIC as the lowest concentration that inhibits growth of the organism. As to `COc1ccc(C(=O)Nn2c(-c3nc(C(C)C)cs3)n[nH]c2=S)cc1`, the MIC in series [1] came out at 16 µg/mL (≈ 42.6 µM); in [2], 62.5 µg/mL (≈ 166 µM); in [3], 4 µg/mL (≈ 10.7 µM); in series [4] it was 8 µg/mL (≈ 21.3 µM); in series [5], 8 µg/mL (≈ 21.3 µM); in series [7] it was 62.5 µg/mL (≈ 166 µM). Besides, the minimum inhibitory concentration (MIC) was found to be 16 µg/mL (≈ 42.6 µM) in [8], 16 µg/mL (≈ 42.6 µM) in series [9], 125 µg/mL (≈ 333 µM) in series [10] and 8 µg/mL (≈ 21.3 µM) in series [11]. The viability at 250 µM in series [6] was 50%.

For the molecule `COc1ccc(C2=Nn3c(nnc3-c3nc(C(C)C)cs3)SC2)cc1`, the MIC in series [1] was found to be 16 µg/mL (≈ 43.1 µM); in [2] it was 8 µg/mL (≈ 21.5 µM); in [3] it was 16 µg/mL (≈ 43.1 µM); in [4], 31.2 µg/mL (≈ 84.1 µM); in [5] it was 16 µg/mL (≈ 43.1 µM); in series [7], 8 µg/mL (≈ 21.5 µM). The minimum inhibitory concentration (MIC) amounted to 4 µg/mL (≈ 10.8 µM) in series [8], 16 µg/mL (≈ 43.1 µM) in series [9], 4 µg/mL (≈ 10.8 µM) in [10] and 8 µg/mL (≈ 21.5 µM) in series [11]. For the same molecule, the viability at 250 µM in [6] turned out to be 50%.

With `CC(C)c1csc(-c2nnc3n2N=C(c2ccc(O)cc2)CS3)n1`, the minimal inhibitory concentration (MIC) is 31.2 µg/mL (≈ 87.4 µM) in [1]; 62.5 µg/mL (≈ 175 µM) in [2]; 16 µg/mL (≈ 44.8 µM) in series [3]; 31.2 µg/mL (≈ 87.4 µM) in series [4]; 31.2 µg/mL (≈ 87.4 µM) in series [5]; 31.2 µg/mL (≈ 87.4 µM) in series [7]. Besides, the MIC in series [8] amounted to 125 µg/mL (≈ 350 µM); in series [9], 16 µg/mL (≈ 44.8 µM); in [10] it was 31.2 µg/mL (≈ 87.4 µM); in series [11], 62.5 µg/mL (≈ 175 µM).

Turning to `CC(C)c1csc(-c2nnc3n2N=C(c2ccc(Cl)cc2)CS3)n1`, the MIC in [1] amounted to 31.2 µg/mL (≈ 83.1 µM); in series [2], 125 µg/mL (≈ 333 µM); in [3], 16 µg/mL (≈ 42.6 µM); in [4], 62.5 µg/mL (≈ 166 µM); in [5], 125 µg/mL (≈ 333 µM); in series [7], 8 µg/mL (≈ 21.3 µM). Also, the minimum inhibitory concentration (MIC) in series [8] was determined as 16 µg/mL (≈ 42.6 µM); in [9], 16 µg/mL (≈ 42.6 µM); in [10], 8 µg/mL (≈ 21.3 µM); in series [11] it was 16 µg/mL (≈ 42.6 µM).

`CC(C)c1csc(-c2nnc3sc(S)nn23)n1`: the MIC came to 16 µg/mL (≈ 56.5 µM) in series [1]; 125 µg/mL (≈ 441 µM) in series [2]; 16 µg/mL (≈ 56.5 µM) in series [3]; 8 µg/mL (≈ 28.2 µM) in [4]; 62.5 µg/mL (≈ 221 µM) in series [5]; 16 µg/mL (≈ 56.5 µM) in [7]. For the same molecule, the minimum inhibitory concentration (MIC) in series [8], in series [9], in [10] and in series [11] was 31.2 µg/mL (≈ 110 µM) throughout.

For `CC(C)c1csc(-c2nnc3n2NC(c2ccc(O)cc2)S3)n1` (configuration not stated), the MIC in series [1] was found to be 125 µg/mL (≈ 362 µM); in series [2], 62.5 µg/mL (≈ 181 µM); in [3], 62.5 µg/mL (≈ 181 µM); in [4] it was 125 µg/mL (≈ 362 µM); in [5] it was 62.5 µg/mL (≈ 181 µM); in [7], 31.2 µg/mL (≈ 90.5 µM). The MIC in [8] stood at 125 µg/mL (≈ 362 µM); in [9], 62.5 µg/mL (≈ 181 µM); in series [10], 62.5 µg/mL (≈ 181 µM); in [11], 62.5 µg/mL (≈ 181 µM).

Take `CC(C)c1csc(-c2nn(CN3CCOCC3)c(=S)o2)n1`: the minimal inhibitory concentration (MIC) in series [1] came out at 62.5 µg/mL (≈ 191 µM); in [2], 31.2 µg/mL (≈ 95.7 µM); in [3] it was 31.2 µg/mL (≈ 95.7 µM); in series [4] it was 31.2 µg/mL (≈ 95.7 µM); in series [5], 31.2 µg/mL (≈ 95.7 µM); in [7], 16 µg/mL (≈ 49 µM). Moreover, the minimal inhibitory concentration (MIC) worked out at 31.2 µg/mL (≈ 95.7 µM) in [8], 31.2 µg/mL (≈ 95.7 µM) in [9], 16 µg/mL (≈ 49 µM) in series [10] and 16 µg/mL (≈ 49 µM) in series [11].

Turning to `CC(C)c1csc(-c2nn(CN3CCOCC3)c(=S)n2/N=C/c2ccc(N(C)C)cc2)n1`, the minimal inhibitory concentration (MIC) in [1] was 16 µg/mL (≈ 33.9 µM); in [2], 16 µg/mL (≈ 33.9 µM); in series [3], 62.5 µg/mL (≈ 133 µM); in series [4], 31.2 µg/mL (≈ 66.3 µM); in series [5], 31.2 µg/mL (≈ 66.3 µM); in series [7], 16 µg/mL (≈ 33.9 µM). For the same molecule, the minimal inhibitory concentration (MIC) in series [8] was determined as 16 µg/mL (≈ 33.9 µM); in [9] it was 31.2 µg/mL (≈ 66.3 µM); in series [10] it was 31.2 µg/mL (≈ 66.3 µM); in series [11], 31.2 µg/mL (≈ 66.3 µM).

Consider `CC(C)c1csc(-c2nn(CN3CCN(C)CC3)c(=S)o2)n1`, for which the MIC in [1] was 16 µg/mL (≈ 47.1 µM); in [2], 62.5 µg/mL (≈ 184 µM); in [3], 62.5 µg/mL (≈ 184 µM); in [4], 31.2 µg/mL (≈ 92 µM); in [5] it was 31.2 µg/mL (≈ 92 µM); in series [7], 31.2 µg/mL (≈ 92 µM). Besides, the MIC in series [8] amounted to 16 µg/mL (≈ 47.1 µM); in [9], 16 µg/mL (≈ 47.1 µM); in [10], 31.2 µg/mL (≈ 92 µM); in [11], 16 µg/mL (≈ 47.1 µM).
